Tests used:
Format in all cases: tissue-based
[1] = organism: Rattus norvegicus; test: Stimulation [3H]flunitrazepam binding to benzodiazepine binding site of GABA-A receptor in Sprague-Dawley rat cerebellum at 800 nM by liquid scintillation spectrophotometry
Method in brief: (§1)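 Male rat (200–250 g) cerebellar P2 membranes, washed and resuspended in 50 mM Tris–HCl pH 7.1 (~1 mg/mL protein). Incubated with 1 nM [3H]flunitrazepam and steroids at 10–800 nM for 90 min at 4 °C. Steroids were in DMSO, diluted 1:1000 in buffer just before use. 1 µM diazepam defined non-specific binding. Filtered, then scintillation counting. Mean of four experiments in duplicate.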

[2] = organism: Rattus norvegicus; test: Stimulation [3H]muscimol binding to GABA binding site of GABA-A receptor in Sprague-Dawley rat cerebellum at 800 nM by liquid scintillation spectrophotometry
Method in brief: (§2)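 Rat cerebellar P2 membranes (male, 200–250 g) in 50 mM Tris–acetate pH 7.4, about 1 mg/mL protein. Incubated with 10 nM [3H]muscimol and steroids at 20–1000 nM for 60 min at 4 °C. Steroid DMSO stocks were diluted 1:1000 in buffer. 10 µM GABA defined non-specific binding. Vacuum filtration over glass-fibre filters, scintillation counting. Four experiments in duplicate, averaged.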

[3] = organism: Rattus norvegicus; test: Stimulation [3H]flunitrazepam binding to benzodiazepine binding site of GABA-A receptor in Sprague-Dawley rat cerebellum at 100 nM by liquid scintillation spectrophotometry; method in brief: as §1
[4] = organism: Rattus norvegicus; test: Stimulation [3H]muscimol binding to GABA binding site of GABA-A receptor in Sprague-Dawley rat cerebellum at 400 nM by liquid scintillation spectrophotometry; method in brief: as §2
[5] = organism: Rattus norvegicus; test: Stimulation [3H]muscimol binding to GABA binding site of GABA-A receptor in Sprague-Dawley rat cerebellum at 20 nM by liquid scintillation spectrophotometry; method in brief: as §2
[6] = organism: Rattus norvegicus; test: Stimulation [3H]muscimol binding to GABA binding site of GABA-A receptor in Sprague-Dawley rat cerebellum at 100 nM by liquid scintillation spectrophotometry; method in brief: as §2
[7] = organism: Rattus norvegicus; test: Stimulation [3H]flunitrazepam binding to benzodiazepine binding site of GABA-A receptor in Sprague-Dawley rat cerebellum by liquid scintillation spectrophotometry; method in brief: as §1
[8] = organism: Rattus norvegicus; test: Stimulation [3H]flunitrazepam binding to benzodiazepine binding site of GABA-A receptor in Sprague-Dawley rat cerebellum at 250 nM by liquid scintillation spectrophotometry; method in brief: as §1
[9] = organism: Rattus norvegicus; test: Stimulation [3H]muscimol binding to GABA binding site of GABA-A receptor in Sprague-Dawley rat cerebellum at 1000 nM by liquid scintillation spectrophotometry; method in brief: as §2
[10] = organism: Rattus norvegicus; test: Stimulation [3H]muscimol binding to GABA binding site of GABA-A receptor in Sprague-Dawley rat cerebellum at 200 nM by liquid scintillation spectrophotometry; method in brief: as §2
[11] = organism: Rattus norvegicus; test: Stimulation [3H]flunitrazepam binding to benzodiazepine binding site of GABA-A receptor in Sprague-Dawley rat cerebellum at 500 nM by liquid scintillation spectrophotometry; method in brief: as §1
[12] = organism: Rattus norvegicus; test: Stimulation [3H]flunitrazepam binding to benzodiazepine binding site of GABA-A receptor in Sprague-Dawley rat cerebellum at 50 nM by liquid scintillation spectrophotometry; method in brief: as §1
[13] = organism: Rattus norvegicus; test: Stimulation [3H]muscimol binding to GABA binding site of GABA-A receptor in Sprague-Dawley rat cerebellum at 50 nM by liquid scintillation spectrophotometry; method in brief: as §2
[14] = organism: Rattus norvegicus; test: Stimulation [3H]flunitrazepam binding to benzodiazepine binding site of GABA-A receptor in Sprague-Dawley rat cerebellum at 25 nM by liquid scintillation spectrophotometry; method in brief: as §1
[15] = organism: Rattus norvegicus; test: Stimulation [3H]muscimol binding to GABA binding site of GABA-A receptor in Sprague-Dawley rat cerebellum by liquid scintillation spectrophotometry; method in brief: as §2
[16] = organism: Rattus norvegicus; test: Stimulation [3H]flunitrazepam binding to benzodiazepine binding site of GABA-A receptor in Sprague-Dawley rat cerebellum at 10 nM by liquid scintillation spectrophotometry; method in brief: as §1

With `CC(=O)[C@H]1CC[C@H]2[C@@H]3CC[C@H]4C[C@H](F)[C@@H]5C[C@]4(COS(=O)(=O)N5)[C@H]3CC[C@]12C` the Activity [1] was 98% and the Activity [2] was 96%.

With `CC(=O)[C@H]1CC[C@H]2[C@@H]3CC[C@H]4C[C@H](O)[C@@H]5C[C@]4(COS(=O)(=O)N5)[C@H]3CC[C@]12C` the Activity [3] was 122%, the Activity [4] was 118% and the Activity [5] was 100%. It also gave an Activity [6] of 108%, an Activity [1] of 170% and an Activity [2] of 170%. For the same compound, the EC50 [7] was 63 nM, the Activity [8] was 126% and the Activity [9] was 176%. The Activity [10] was 106%, the Activity [11] was 126% and the Activity [12] was 122%. The Activity [13] was 105%, the Activity [14] was 113% and the EC50 [15] was 542 nM. It also gave an Activity [16] of 104%.

With `CC(=O)[C@H]1CC[C@H]2[C@@H]3CC[C@H]4C[C@H](O)CC[C@]4(C)[C@H]3CC[C@]12C` the Activity [3] was 97%, the Activity [4] was 116% and the Activity [5] was 95%. It also gave an Activity [6] of 108%, an Activity [1] of 140% and an Activity [2] of 165%. The EC50 [7] was 265 nM, the Activity [8] was 122% and the Activity [9] was 173%. For the same compound, the Activity [10] was 106%, the Activity [11] was 132% and the Activity [12] was 92%. For the same compound, the Activity [13] was 100%, the Activity [14] was 93% and the EC50 [15] was 658 nM. It also gave an Activity [16] of 93%.

`CC(=O)[C@H]1CC[C@H]2[C@@H]3CC[C@H]4C[C@H](O)[C@@H]5C[C@]4(COS(=O)(=O)N5Cc4ccccc4)[C@H]3CC[C@]12C` was tested, and the Activity [3] was 117%, the Activity [4] was 124% and the Activity [5] was 119%. The Activity [6] was 121%, the Activity [1] was 134% and the Activity [2] was 124%. The EC50 [7] was 81 nM, the Activity [8] was 122% and the Activity [9] was 141%. For the same compound, the Activity [10] was 117%, the Activity [11] was 125% and the Activity [12] was 118%. It also gave an Activity [13] of 121%, an Activity [14] of 113% and an EC50 [15] of 1890 nM. It also gave an Activity [16] of 108%.

From ChEMBL document CHEMBL1152575, “Synthesis and GABA(A) receptor activity of 2,19-sulfamoyl analogues of allopregnanolone” (Bioorg Med Chem, 2009)
